{"data": "Assay results collected from several papers", "LGALS4 C-terminal domain": "Galectin-4, C-terminal domain (LGALS4, Homo sapiens, UniProt P56470)", "PIM1": "Serine/threonine-protein kinase pim-1 (PIM1, Homo sapiens, UniProt P11309)", "CDK2": "Cyclin-dependent kinase 2 (CDK2, Homo sapiens, UniProt P24941)", "CDK2 with cyclin A2": "Cyclin-dependent kinase 2, with cyclin A2 (CDK2, Homo sapiens, UniProt P24941)", "CTSB": "Cathepsin B (CTSB, Homo sapiens, UniProt P07858)", "note": "Each line is one published result; the experiments were not run side by side."}
{"Structure (SMILES)": "CC(=O)c1nn(-c2ccc(C)cc2)/c(=N/N=C(\\C)c2ccc(NC(=O)c3ccccc3)cc2)s1", "target": "Cyclin-dependent kinase 8, with cyclin C (CDK8, Homo sapiens, UniProt P49336)", "assay": "enzyme activity, inhibitor", "quantity": "IC50", "value": "0.267 µM"}
{"Structure (SMILES)": "CC1OC(OC2C(OC3C(CO)OC(O)C(O)C3O)OC(CO)C(O)C2OC2OC(CO)C(O)C(O)C2O)C(O)C(O)C1O (stereo not drawn)", "target": "LGALS4 C-terminal domain", "assay": "binding, NMR", "quantity": "Kd", "value": "170 µM"}
{"Structure (SMILES)": "CCOc1nc(-c2cccc(O)c2)cc(-c2cc3cc(OC)ccc3nc2N2CCOCC2)c1C#N", "target": "PIM1", "assay": "enzyme activity, inhibitor", "quantity": "IC50", "value": "0.11 µM"}
{"Structure (SMILES)": "COc1ccc2[nH]c(C(=O)Nc3nc(CC(=O)O)cs3)cc2c1", "target": "CDK2", "assay": "enzyme activity, inhibitor, ELISA", "quantity": "IC50", "value": "3.19 µM"}
{"Structure (SMILES)": "CC(=O)Nc1c(N)nc(SCC(=O)N/N=C/c2ccc([N+](=O)[O-])cc2)[nH]c1=O", "target": "CDK2 with cyclin A2", "assay": "enzyme activity, inhibitor", "quantity": "IC50", "value": "0.189 µM"}
{"Structure (SMILES)": "CCCOc1nc(-c2cccc(O)c2)cc(-c2cc3cc(OC)ccc3nc2N2CCOCC2)c1C#N", "target": "PIM1", "assay": "enzyme activity, inhibitor", "quantity": "IC50", "value": "0.095 µM"}
{"Structure (SMILES)": "NCCCNc1ncnc2c1ncn2[C@@H]1O[C@H](CN(CC#Cc2cccc(C(N)=O)c2)CC[C@H](N)C(=O)O)[C@@H](O)[C@H]1O", "target": "Nicotinamide N-methyltransferase (NNMT, Homo sapiens, UniProt P40261)", "assay": "enzyme activity, inhibitor, fluorescence", "quantity": "IC50", "value": "0.15 µM"}
{"Structure (SMILES)": "CCOC(=O)/C=C/C(=O)[C@H](CC(C)C)NC(=O)[C@H](Cc1ccccc1)NC(=O)[C@H](Cc1ccccc1)N=[N+]=[N-] (mixture of isomers)", "target": "CTSB", "assay": "enzyme activity, inhibitor", "quantity": "IC50", "value": "0.32 µM"}
{"Structure (SMILES)": "C[C@H]1C[C@H]2[C@@H]3CCC4=CC(=O)C=C[C@]4(C)[C@@]3(Cl)[C@@H](O)C[C@]2(C)[C@@]1(O)C(=O)CO", "target": "ADGRG3 (Homo sapiens, UniProt Q86Y34)", "assay": "β-arrestin recruitment, agonist", "quantity": "EC50", "value": "3.49 µM"}
{"Structure (SMILES)": "CC(=O)Nc1c(N)nc(SCC(=O)NN)[nH]c1=O", "target": "CDK2 with cyclin A2", "assay": "enzyme activity, inhibitor", "quantity": "IC50", "value": "0.172 µM"}
{"Structure (SMILES)": "COc1cc(N2CCC(N3CCN(C)CC3)CC2)ccc1Nc1ncc(Cl)c(Nc2ccccc2P(C)(C)=O)n1", "target": "Multidrug and toxin extrusion protein 1 (SLC47A1, Homo sapiens, UniProt Q96FL8)", "assay": "transporter uptake, inhibitor", "quantity": "Ki", "value": "0.78 µM"}
{"Structure (SMILES)": "CC(C)C[C@H](NC(=O)[C@H](Cc1ccccc1)NC(=O)OCc1ccccc1)C(=O)C=O", "target": "CTSB", "assay": "enzyme activity, inhibitor", "quantity": "IC50", "value": "4.36 µM"}
{"Structure (SMILES)": "Nc1ccccc1NC(=O)c1ccc(CNc2ccc(NC3=C(Cl)C(=O)c4cccnc4C3=O)cc2)cc1", "target": "M-phase inducer phosphatase 3 (Homo sapiens, UniProt P30307)", "assay": "enzyme activity, inhibitor", "quantity": "IC50", "value": "0.23 µM"}
{"Structure (SMILES)": "CC(C)Oc1ccc(S(=O)(=O)c2ccc(Oc3cc(OCC(N)=O)c(C(=O)C(Cl)Cl)cc3[N+](=O)[O-])cc2)cc1", "target": "[Pyruvate dehydrogenase (acetyl-transferring)] kinase isozyme 4, mitochondrial (PDK4, Homo sapiens, UniProt Q16654)", "assay": "enzyme activity, inhibitor, ATP luminescence", "quantity": "IC50", "value": "17.2 µM"}
{"Structure (SMILES)": "CCOC(=O)[C@H]1O[C@@H]1C(=O)N[C@@H](CC(C)C)C(=O)NCCC(C)C", "target": "CTSB", "assay": "enzyme activity, inhibitor", "quantity": "IC50", "value": "0.012 µM"}
{"Structure (SMILES)": "CC(=O)NC1C(OC2C(O)C(CO)OC(OC3C(CO)OC(O)C(O)C3O)C2OC2OC(C)C(O)C(O)C2O)OC(CO)C(O)C1O (stereo not drawn)", "target": "LGALS4 C-terminal domain", "assay": "binding, NMR", "quantity": "Kd", "value": "63 µM"}
{"Structure (SMILES)": "O=C(O)Cc1csc(NC(=O)c2cc3ccccc3[nH]2)n1", "target": "CDK2", "assay": "enzyme activity, inhibitor, ELISA", "quantity": "IC50", "value": "1.71 µM"}
{"Structure (SMILES)": "Cc1ccc2oc(=O)cc(NCCO)c2c1", "target": "Alpha-1A adrenergic receptor (Adra1a, Rattus norvegicus, UniProt P43140)", "assay": "calcium signal, antagonist", "quantity": "IC50", "value": "1820 µM"}
